Compounds with a hit are over-represented: about 2% of the library has one in this group of screens.
CAL PDZ FP-1 = blocks peptide binding to human CAL PDZ domain; Q9HD26; purified CAL PDZ, TMR-peptide fluorescence polarization, 1 h; inhibition, % at 20 µM; hit rate 0.02% among 330,000; AID 504414;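 active means highest replicate inhibition of at least 40%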;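 further: plate controls were DMSO neutral control wells for no effect and unlabeled competitor peptide control wells for full effect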
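System: tagged CAL PDZ domain. Schedule: 1 h room-temperature incubation prior to read. Signal: fluorescence polarization (mP). Measure: percent inhibition from loss of millipolarization.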
CAL PDZ FP-2 = inhibitors of human CAL PDZ peptide binding. AID 602252. purified CAL PDZ, TMR-peptide fluorescence polarization, 1 h. inhibition, % at 24.9 µM. hit rate 0.92% among 300,000;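 active means mean inhibition of at least 30% with at least half of replicates also reaching 30%; inconclusive means no clear call, values can overlap the other calls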;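 further: 0% = DMSO neutral control and 100% = excess unlabeled competitor peptide PRC23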
CDK5 inh = blocks human CDK5/p35 kinase activity; Q00535+Q15078; Recombinant CDK5/p35, ADP-Glo luminescence, 60 min; inhibition, % at 10 µM; hit rate 0.01% among 330,000;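 active means highest replicate inhibition of at least 50% and at least 75% of replicates reaching 50%; inconclusive means only one of the two criteria met; inactive means both criteria failed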;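 further: plate controls were DMSO neutral control for no effect and GW8510 at 10 µM for full effect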
dFosB activator = enhances mouse delta FosB homodimer DNA binding; hit rate 0.99% among 340,000; activation, % at 25 µM; AID 493131; purified delta FosB, TAMRA-CDK5 oligo fluorescence polarization; percent of positive-control signal above neutral wells; P13346;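 active means mean activation above about 17%, with every replicate also reaching it, limit read from the data, passing the limit was not always enough; inconclusive means only one of the two conditions met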
Target sequence (P13346 whole entry, looked up): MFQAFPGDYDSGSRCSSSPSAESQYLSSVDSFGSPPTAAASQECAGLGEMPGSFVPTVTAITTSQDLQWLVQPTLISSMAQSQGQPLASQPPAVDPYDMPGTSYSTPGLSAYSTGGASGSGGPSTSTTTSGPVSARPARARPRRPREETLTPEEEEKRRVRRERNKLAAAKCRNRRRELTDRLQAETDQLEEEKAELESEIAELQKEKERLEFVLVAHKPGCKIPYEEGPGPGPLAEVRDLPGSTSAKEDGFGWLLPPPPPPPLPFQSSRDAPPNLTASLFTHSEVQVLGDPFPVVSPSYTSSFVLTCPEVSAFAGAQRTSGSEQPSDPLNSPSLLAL
C2C12 statin = suppressors of simvastatin-induced myotoxicity in C2C12 myotubes; ATP luminescence, 48 h; scaled: DMSO 0, geranylgeraniol control 100; rescue of ATP level, % at 7.49 µM; hit rate 0.78% among 330,000; AID 602340;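 active means mean ATP rescue above about 67%, or every replicate alone reaching that limit, limit read from the data, passing the limit was not always enough; inconclusive means no clear call, values can overlap the other calls; inactive means mean under the limit and some replicate under it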;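 further: myotubes were challenged with 10 µM simvastatin during compound exposure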
S100A4 MyoIIA = blocks human S100A4 binding to myosin IIA peptide; P26447; S100A4/TAMRA-MyoIIA peptide fluorescence polarization; inhibition, % at 10.7 µM; hit rate 0.14% among 360,000; AID 652163;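 active means mean inhibition of at least 70% across replicates, with every replicate also reaching that level; inconclusive means mean inhibition reaches 70% but some replicates fall short; inactive means mean inhibition below 70%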
Target sequence (P26447 whole entry, looked up): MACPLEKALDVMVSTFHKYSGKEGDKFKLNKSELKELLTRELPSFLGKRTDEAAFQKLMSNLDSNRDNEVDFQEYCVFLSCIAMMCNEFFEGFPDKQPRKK
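Test system: S100A4 monomer protein; Medium: HEPES pH 7.2 with CaCl2, KCl, NaCl, DTT, Triton; Probe or stimulus: TAMRA-labelled myosin IIA heavy-chain peptide probe, 5 nM; Doses: one dose per compound; Times: polarization read 5 min after assay mix addition, stable 5–60 min; Benchmarks: neutral control DMSO, positive control TFP.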
Starred values were filed as active, the others as inactive; ? = inconclusive; nt = not tested or not shown.

SMILES	CAL PDZ FP-1	CAL PDZ FP-2	CDK5 inh	dFosB activator	C2C12 statin	S100A4 MyoIIA
O=C(N/N=C/c1ccc(O)cc1)c1cc(-c2ccccc2)nc2ccccc12	-1	-4	0	29*	0	1
CCC(=O)N(C)C[C@H]1Oc2ncc(-c3ccc(C(=O)N(C)C)cc3)cc2C(=O)N([C@@H](C)CO)C[C@H]1C	nt	nt	nt	nt	-3	111*
Cc1cccc(C)c1NC(=O)/C(C#N)=C/c1cccs1	-3	4	1	-3	84*	nt
COc1ccc(Br)c(C(=O)Nc2ccc(F)cc2)c1	-1	40*	0	3	nt	13
CCCn1nnnc1NCc1cccc(Cl)c1	-7	80*	1	5	11	7
COc1ccc(NC(=O)n2ncc3c(C)cccc32)cc1	nt	62*	0	-1	-15	-2
CCOc1ccc(CCNC(=O)COC(=O)/C=C/c2ccc(OC(F)F)c(OC)c2)cc1OCC	-3	-2	2	-8	3	3
CCOC(=O)C1=C(CC)Nc2ccccc2N/C1=N\S(=O)(=O)c1cccc(C(C)=O)c1	0	55*	-2	-7	2	-1
COc1ccc(S(=O)(=O)N(CC(=O)N2CCN(c3ccccc3)CC2)c2ccccc2)cc1	-3	0	0	-8	nt	nt
COc1ccc(S(=O)(=O)Nc2ccc3c(c2)C(=O)N([C@@H](C)CO)C[C@@H](C)[C@H](CN(C)C(=O)c2ccccc2)OCCCC[C@@H](C)O3)cc1	nt	nt	nt	nt	113*	-8
O=S(=O)(c1ccccc1F)N1CCN(c2nc(-c3cccnc3)nc3ccccc23)CC1	-1	15	0	-7	11	-3
O=C(CN1CCC(c2nc3ccccc3s2)CC1)NCc1ccccc1	-1	13	-1	-7	113*	nt
CCOC(=O)C(=O)Cc1cccnn1	0	nt	0	-15	-2	12
Cc1cc(C)cc(NC(=O)Cn2nnc(C(=O)NCCc3ccccc3)c2N)c1	-2	3	0	83*	21	2
O=C(CN1C(=O)COc2ccc(Cl)cc21)NCC1CCCO1 (stereo unspecified)	-3	35*	2	-1	-6	-2
COc1nc(NC23CC4CC(CC(C4)C2)C3)nc(OC)n1	-2	-3	-1	-1	18	nt
COc1ccc(C)c2sc(N(CCCN(C)C)C(=O)c3ccc(S(=O)(=O)N4CCc5ccccc5C4)cc3)nc12	0	2	0	70*	-35	5
CCc1ccc2oc(C(=O)Nc3nonc3C)c(C)c2c1	-2	-2	-1	3	0	-3
O=C(NNS(=O)(=O)c1ccccc1[N+](=O)[O-])c1cccc(Br)c1	-1	51*	2	-2	0	3
Cc1ccc2[nH]c(=O)c(CN(Cc3cccs3)S(=O)(=O)c3ccc4c(c3)OCCO4)cc2c1	-2	34*	-1	4	nt	-2
C[C@H]1CN([C@@H](C)CO)C(=O)c2cc(NC(=O)Nc3ccc(C(F)(F)F)cc3)ccc2O[C@@H]1CN(C)C(=O)Nc1ccc2c(c1)OCO2	nt	nt	nt	nt	54	-2
COc1ccc(C#Cc2cnc3c(c2)C(=O)N([C@H](C)CO)C[C@H](C)[C@H](CN(C)Cc2cccc(C(F)(F)F)c2)O3)cc1OC	nt	nt	nt	nt	152*	5
C#CCOC(=O)c1ccccc1C(=O)N(CC)CC	-1	nt	0	8	104*	3
COc1ccc(/C=C(\NC(=O)c2ccco2)C(=O)N2CCOCC2)cc1	0	nt	2	-6	7	3
CCC(C)(NC(=O)CNC(C)=O)C(=O)NC1CCCCC1 (stereo unspecified)	-2	-2	0	-2	112*	nt
SMILES	CAL PDZ FP-1	CAL PDZ FP-2	CDK5 inh	dFosB activator	C2C12 statin	S100A4 MyoIIA
O=C(C[C@H]1C=C[C@@H](NC(=O)Nc2ccccc2F)[C@H](CO)O1)NCc1ccc(-c2ccccc2)cc1	nt	nt	nt	nt	-4	64
CC1CC/C(=C\c2ccc3c(c2)OCO3)C(=O)/C1=C/c1ccc2c(c1)OCO2 (stereo unspecified)	0	-3	0	-8	207*	nt
O=C(CN1C(=O)NC2(CCCCC2)C1=O)Nc1ccc2c(c1)CCC2	-1	-6	-1	-10	nt	0
CO[C@H]1CN(C)C(=O)c2ccc(NC(=O)C3CCCCC3)cc2OC[C@@H](C)N(Cc2nccs2)C[C@@H]1C	nt	nt	nt	nt	0	130*
Cc1cc(C)c(C(=O)COC(=O)CNC(=O)c2ccccc2C)c(C)c1	-2	-3	0	-3	nt	111*
O=C(CSc1ccccc1)Nc1ccc(-c2nc3ccccc3[nH]2)cc1	-1	3	1	15	nt	nt
O=C(Nc1ccc(S(=O)(=O)Nc2ccccn2)cc1)c1cccc(Br)c1	-1	7	1	-6	-2	-2
CC(C)Cn1c(N)c(C(=O)COC(=O)c2cc(F)cc(F)c2)c(=O)n(C)c1=O	-3	36*	-2	-10	nt	2
Clc1ccc(CN2CCSCC2)cc1Cl	-2	-4	-1	-7	-5	3
Cc1cc(N2CCCC2)nc(-c2ccccc2O)n1	-1	-1	0	-4	115*	nt
C[C@@H]1CN([C@H](C)CO)C(=O)Cc2cc(NC(=O)Nc3ccc(C(F)(F)F)cc3)ccc2O[C@@H]1CN(C)Cc1ccncc1	nt	nt	nt	nt	-63	0
CCN(CC)C(=O)C1CCCN(C/C=C/c2ccccc2)C1 (stereo unspecified)	-2	nt	-2	0	14	nt
O=S(=O)(c1ccccc1)N1CCN=C1SCc1ccc(Cl)cc1	-1	44*	0	-14	nt	4
COc1ccccc1CNc1nc(-c2cc(C)n(C)c2C)cs1	2	2	0	18*	nt	nt
CC[C@]12c3[nH]c4cc(-c5ccco5)ccc4c3CCN1C(=O)[C@@H](CC(=O)NCCCn1ccnc1)C[C@@H]2C(=O)N1CCN(C(=O)C2CC2)CC1	0	-1	-1	-4	-3	-5
NC(=S)NNc1cc(Cl)cc(Cl)c1	nt	97*	-1	3	nt	nt
Cc1cc(C)nc(N2CCC(C(=O)NC3CC3)CC2)n1	0	-4	-1	1	0	0
N#CC1(C#N)COC23CCCCC2C1(C#N)C(=N)O3 (stereo unspecified)	0	2	-1	-81	7	nt
O=C(CSc1ccc(F)cc1)NC12CC3CC(CC(C3)C1)C2	0	4	1	2	-9	3
COc1ccc(NC(=O)c2oc3ccccc3c2NC(=O)c2ccco2)c(OC)c1	-1	3	1	1	-49	nt
